Experimental findings from ChEMBL document CHEMBL4261646, “Bisphosphonate Inhibitors of Mammalian Glycolytic Aldolase” (J Med Chem, 2018) are described below.

SMILES strings stand for the structures. Active and inactive are the calls of the source. No cut-off for these calls is given here.

A short description of data set [1]: Competitive-inhibition of fructose-bisphosphate aldolase (unknown origin) using FBP as substrate and […] in presence of constant enzyme concentration by UV-Vis spectrophotometry dependent TIM/GDH coupled assay based double-reciprocal plot analysis. On the set-up: species or system Homo sapiens. The method in brief:
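Recombinant rabbit muscle aldolase at 0.01 μg/mL in TIM/GDH-coupled assay (NADH oxidation at 340 nm, 25 °C, Tris-acetate pH 7.5, 0.3 mM NADH).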

The test system of data set [2] is HeLa. Kind of data set: Growth inhibition of human HeLa cells at 1 to 50 uM after 24 to 72 hrs by trypan blue exclusion assay. The format is functional, cell-based. The method in brief:
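HeLa cells were seeded at 3 x 10^5 cells/plate and grown in DMEM at 37 °C/5% CO2 with filter-sterilized inhibitor for 24, 48 or 72 h. Cells were trypsinized (0.25%), pelleted and resuspended. Total cells were counted by Trypan blue exclusion on a hemocytometer. At least three independent experiments; Student's two-tailed t-test.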

Data set [3] in a line: Inhibition of rabbit muscle fructose-bisphosphate aldolase using FBP as substrate and NADH by spectrophotometry based coupled enzyme assay. On the set-up: species or system Oryctolagus cuniculus. In a few lines:
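Recombinant rabbit muscle aldolase was expressed in E. coli. FBP cleavage was coupled to triose-phosphate isomerase/glycerol-3-phosphate dehydrogenase, and NADH oxidation was read at 340 nm at 25 °C. Buffer was 50 mM Tris-acetate pH 7.5 with 1 mM EDTA and 0.3 mM NADH. Reactions were started by adding enzyme. At least three independent assays.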

A short description of data set [4]: Dual competitive-inhibition of fructose-bisphosphate aldolase (unknown origin) using FBP as substrate and […] in presence of constant enzyme concentration by UV-Vis spectrophotometry dependent TIM/GDH coupled assay based double-reciprocal plot analysis. On the set-up: species or system Homo sapiens. The method in brief: (§1)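 Recombinant rabbit muscle aldolase was expressed in E. coli BL21-SI. Cleavage of FBP was coupled to TIM/GDH, and NADH oxidation was followed at 340 nm at 25 °C. Buffer was 50 mM Tris-acetate pH 7.5 with 1 mM EDTA and 0.3 mM NADH. Initial rates were fitted to a two-site reversible linear competitive model. At least three independent assays.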

Data set [5] can be described thus: Dual competitive-inhibition of fructose-bisphosphate aldolase (unknown origin) assessed as inhibition constant for two competitive binding sites in enzyme active site using FBP as substrate and […] in presence of constant enzyme concentration by UV-Vis spectrophotometry dependent TIM/GDH coupled assay based double-reciprocal plot analysis. Details: species or system Homo sapiens. The method in brief:
as §1

Data set [6] deals with HeLa. Kind of data set: Growth inhibition of human HeLa cells at 10 uM after 72 hrs by trypan blue exclusion assay relative to control. The data set is classed as functional. To be noted: read-out: GI. In a few lines:
(§2)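 Cells seeded in DMEM (HeLa 3 x 10^5, HEK293 2 x 10^5 per plate) were kept at 37 °C, 5% CO2 with filter-sterilized compound for 24, 48 or 72 h. Cells were trypsinized and total counts made by Trypan blue exclusion on a hemocytometer. Student's two-tailed t-test; at least three independent experiments.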

In data set [7] the test system is HeLa. Kind of data set: Growth inhibition of human HeLa cells assessed as transport efficiency corrected EC50 for after 72 hrs by trypan blue exclusion assay relative to control. The format is functional, cell-based.
Data set [8] in a line: Inhibition of fructose-bisphosphate aldolase (unknown origin) using FBP as substrate and NADH preincubated for 10 mins followed by substrate addition by UV-Vis spectrophotometry based TIM/GDH coupled assay. Details: species or system Homo sapiens. In a few lines:
(§3)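 Recombinant rabbit muscle aldolase was pre-incubated for the listed time with inhibitor at 0.01–20 μM, then assayed with 10 μM FBP. Cleavage was read by TIM/GDH coupling as NADH oxidation at 340 nm, 25 °C, in 50 mM Tris-acetate pH 7.5, 1 mM EDTA, 0.3 mM NADH. IC50 was taken from a 4-parameter fit; at least three independent assays.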

Data set [9] concerns HeLa. Description: Growth inhibition of human HeLa cells at 50 uM after 72 hrs by trypan blue exclusion assay relative to control. The format is functional. To be noted: read-out: GI. The method in brief:
as §2

Data set [10] is described as follows: Slow binding inhibition of fructose-bisphosphate aldolase (unknown origin) assessed as dibasic species population adjusted overall inhibition constant using FBP as substrate and NADH by UV-Vis spectrophotometry dependent TIM/GDH coupled assay based Dixon plot analysis. Details: species or system Homo sapiens. The following applies: read-out: Ki(app).
Data set [11] can be described thus: Inhibition of fructose-bisphosphate aldolase (unknown origin) using FBP as substrate and NADH preincubated for 30 mins followed by substrate addition by UV-Vis spectrophotometry based TIM/GDH coupled assay. Details: species or system Homo sapiens. The method in brief:
as §3

The nature of data set [12]: Inhibition of fructose-bisphosphate aldolase (unknown origin) using FBP as substrate and NADH preincubated for 90 mins followed by substrate addition by UV-Vis spectrophotometry based TIM/GDH coupled assay. Details: species or system Homo sapiens. The method in brief:
as §3

A short description of data set [13]: Slow binding inhibition of fructose-bisphosphate aldolase (unknown origin) assessed as dissociation constant using FBP as substrate and NADH by UV-Vis spectrophotometry dependent TIM/GDH coupled assay based Dixon plot analysis. Details: species or system Homo sapiens. The method in brief:
(§4)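 Recombinant rabbit muscle aldolase, TIM/GDH-coupled NADH oxidation at 340 nm, 25 °C, in Tris-acetate pH 7.5 buffer with 1 mM EDTA and 0.3 mM NADH. Progress curves were recorded with 20–200 μM FBP and 0.5–75 μM inhibitor. Slow-binding constants came from non-linear regression under the Morrison–Walsh model; at least three independent assays.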

Data set [14] in a line: Inhibition of fructose-bisphosphate aldolase (unknown origin) using FBP as substrate and NADH preincubated for 180 mins followed by substrate addition by UV-Vis spectrophotometry based TIM/GDH coupled assay. On the set-up: species or system Homo sapiens. In a few lines:
as §3

The nature of data set [15]: Slow binding inhibition of fructose-bisphosphate aldolase (unknown origin) assessed as dibasic species population adjusted dissociation constant using FBP as substrate and NADH by UV-Vis spectrophotometry dependent TIM/GDH coupled assay based Dixon plot analysis. Details: species or system Homo sapiens. The following applies: read-out: Ki(app).
A short description of data set [16]: Slow binding inhibition of fructose-bisphosphate aldolase (unknown origin) assessed as overall inhibition constant using FBP as substrate and NADH by UV-Vis spectrophotometry dependent TIM/GDH coupled assay based Dixon plot analysis. On the set-up: species or system Homo sapiens. The method in brief: as §4
In data set [17] the test system is HeLa. Kind of data set: Growth inhibition of human HeLa cells after 72 hrs by trypan blue exclusion assay relative to control. The format is functional, cell-based. The method in brief: as §2
The next data set concerns HEK293. Kind of data set: Growth inhibition of HEK293 cells at 1 to 50 uM after 24 to 72 hrs by trypan blue exclusion assay. The format is cell-based. To be noted: human, hek293, 50 µM. In a few lines:
as §2

The nature of data set [18]: Inhibition of fructose-bisphosphate aldolase (unknown origin) using FBP as substrate and NADH preincubated for 0 mins followed by substrate addition by UV-Vis spectrophotometry based TIM/GDH coupled assay. Details: species or system Homo sapiens. The method in brief: as §3
Data set [19] is described as follows: Inhibition of fructose-bisphosphate aldolase (unknown origin). On the set-up: species or system Homo sapiens.

`O=P(O)(O)Oc1ccc(C(P(=O)(O)O)P(=O)(O)O)cc1`: the Ki in data set [1] is 42000 nM. Further, in the data set on HeLa [2], the “growth inhibition (GI)” value was “inactive”.
In turn, `O=C(COP(=O)(O)O)[C@@H](O)[C@@H](O)[C@H](O)COP(=O)(O)O` came in with a Ki in data set [3] of 120000 nM.
Turning to `O=P(O)(O)C(c1ccc2cc(O)ccc2c1)P(=O)(O)O`, the Ki in [4] amounted to 13000 nM; in [5] it was 9000 nM.
In the case of `O=P([O-])([O-])Oc1ccc2cc(C(P(=O)([O-])[O-])P(=O)([O-])[O-])ccc2c1.[Li+].[Li+].[Li+].[Li+].[Li+].[Li+]`, in the data set on HeLa [6], the inhibition of growth at 10 µM worked out at 30%. For the same compound, the values for the EC50 with HeLa [7] and in the data set on HeLa [17] were 75 nM and 50000 nM, respectively. Moreover, the IC50 (in general, the concentration at which inhibition is half-maximal) was found to be 170 nM in data set [8]; 130 nM in [11]; 60 nM in data set [12]; 68 nM in [14]; 670 nM in data set [18]. The inhibition of growth at 50 µM with HeLa [9] came out at 50%. The Ki turned out to be 7.6 nM in data set [10], 280 nM in [13], 56 nM in [15] and 38 nM in [16]. Also, the “growth inhibition (GI)” value in the data set with HEK293 is recorded as “Non-Toxic”.
With `O=P(O)(O)Oc1ccc2cc(OP(=O)(O)O)ccc2c1`, the Ki in data set [1] and in data set [19] was 280 nM throughout.
